From ChEMBL document CHEMBL4732206, “Novel diaryl-2H-azirines: Antitumor hybrids for dual-targeting tubulin and DNA” (Eur J Med Chem, 2021) come the findings set out here.

The source made the active and inactive calls. The rule behind the calls is not given here.

Data set [1] relates to HeLa. Nature of the data set: Induction of apoptosis in human HeLa cells assessed as upregulation of PARP cleavage by Western blot analysis. Format: functional, cell-based. As to conditions: dose 2-8 µM. Put shortly: (§1)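 HeLa cells were treated with graded concentrations or DMSO, washed in PBS and lysed. Protein was measured by BCA, separated by SDS-PAGE and transferred to PVDF. Membranes were blocked in 5% BSA/TBST, incubated with primary antibodies overnight at 4 °C, then with HRP secondary antibodies. Bands were detected by chemiluminescence.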

Data set [2] has as its system Jurkat. Nature of the data set: Induction of DNA damage in human Jurkat cells assessed as increase in DNA lesion incubated for 48 hrs by comet assay. Format: functional, cell-based. As to conditions: dose 100-400 nM. Put shortly: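 Jurkat cells were exposed to graded concentrations, MMC 200 nM positive control or DMSO for 48 h at 37 °C, with work done in darkness. Cells were embedded in LM agarose on comet slides and lysed for 2 h at 4 °C. Slides were unwound in 1 mM EDTA/200 mM NaOH for 30 min, electrophoresed at 25 V for 15 min, stained with ethidium bromide and imaged by fluorescence microscopy. Tail moment was scored.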

The test system of data set [3] is HeLa. The experiment in a line: Induction of apoptosis in human HeLa cells assessed as necrotic cells at 2 uM incubated for 48 hrs by annexin-V-FITC and PI staining based flow cytometry analysis (reference value: 0.18 %). It is filed as functional. Background: A flow cytometer gives signals particle by particle.
Data set [4] has as its system HeLa. The experiment in a line: Induction of apoptosis in human HeLa cells assessed as early apoptotic cells at 2 uM incubated for 48 hrs by annexin-V-FITC and PI staining based flow cytometry analysis (reference value: 2.25 %). Format: functional.
The subject of data set [5] is HeLa. Nature of the data set: Induction of cell cycle arrest in human HeLa cells assessed as increase in accumulation of cells at G2/M phase incubated for 24 hrs by PI staining based flow cytometry analysis. It is filed as functional. The conditions noted are these: dose 0.4-3.2 µM. Put shortly:
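HeLa cells were grown for 24 h, then treated with graded concentrations or DMSO for 24 h. Cells were fixed in 75% ethanol at −20 °C overnight, treated with RNase A and stained with PI in PBS in the dark at room temperature. DNA content was measured by flow cytometry.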

Another data set relates to HUVEC. The experiment in a line: Antiangiogenic activity in HUVEC assessed as disruption of capillary structure incubated for 12 hrs by matrigel-based microscopic analysis. As to conditions: Homo sapiens, dose 75-150 nM. Format: functional, cell-based. An outline of the steps: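 Matrigel polymerized at 37 °C for 2 h, then HUVECs in DMEM were seeded on it. Cells were treated with a range of compound concentrations or DMSO vehicle for 12 h at 37 °C. Capillary-like tubes were photographed through an inverted microscope.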

Data set [6] can be described thus: Toxicity in Balb/c mouse xenografted with human A2780 cells assessed as adverse effect at 25 to 50 mg/kg administered every two days. It is filed as organism-based. The conditions noted are these: in vivo, dose 25-50 mg/kg.
Data set [7] concerns HeLa. Nature of the data set: Induction of apoptosis in human HeLa cells assessed as viable cells at 2 uM incubated for 48 hrs by annexin-V-FITC and PI staining based flow cytometry analysis (reference value: 97.34 %). Format: functional. The conditions noted are these: read-out: Activity.
Data set [8] concerns HeLa. Nature of the data set: Induction of apoptosis in human HeLa cells assessed as viable cells at 1 uM incubated for 48 hrs by annexin-V-FITC and PI staining based flow cytometry analysis (reference value: 97.34 %). Format: functional. As to conditions: read-out: Activity.
Data set [9] concerns Jurkat. Nature of the data set: Induction of DNA damage in human Jurkat cells assessed as upregulation of Bax protein expression incubated for 48 hrs by Western blot analysis. As to conditions: dose 2-8 µM. It is filed as functional, cell-based.
The test system of data set [10] is HeLa. The experiment in a line: Induction of apoptosis in human HeLa cells assessed as late apoptotic cells at 1 uM incubated for 48 hrs by annexin-V-FITC and PI staining based flow cytometry analysis (reference value: 0.23 %). Format: functional.
The test system of a further data set is HCT-116. The experiment in a line: Antiproliferative activity against human HCT-116 cells assessed as reduction in cell viability incubated for 48 hrs by MTT assay. Format: functional, cell-based. The conditions noted are these: HCT-116, 48 h. An outline of the steps: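 Cells were grown in DMEM with 10% FBS and penicillin/streptomycin at 37 °C and 5% CO2. They were seeded for 24 h, then treated with graded concentrations for 48 h. MTT (5 mg/mL) was added for a further 4 h at 37 °C. Formazan was dissolved in DMSO and absorbance read at 570 nm. IC50 was taken from the concentration-response curve.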
Background: Formazan colour is commonly taken as a measure of viable cells.

In data set [11] the test system is HeLa. Nature of the data set: Induction of apoptosis in human HeLa cells assessed as early apoptotic cells at 4 uM incubated for 48 hrs by annexin-V-FITC and PI staining based flow cytometry analysis (reference value: 2.25 %). Format: functional.
In data set [12] the test system is HeLa. The experiment in a line: Induction of cell cycle arrest in human HeLa cells assessed as upregulation of cyclinB1 protein expression at 0.8 to 3.2 uM by Western blot analysis. It is filed as functional, cell-based. As to conditions: dose 0.8-3.2 µM. An outline of the steps: as §1
A general note: A western blot detects proteins with antibodies after separation by electrophoresis.

The next data set concerns the target Tubulin (Homo sapiens) (UniProt P68371+Q9H4B7+P0DPH7+P68366+Q13509+Q71U36+P04350+Q3ZCM7+P07437+P68363+Q9BQE3+Q6PEY2+Q13885+Q9BVA1+Q9BUF5). The experiment in a line: Inhibition of tubulin polymerization in human HeLa cells assessed as shrink in cell border at 100 to 200 nM incubated for overnight by DAPI staining based immunofluorescence assay. The conditions noted are these: dose 100-200 nM. Put shortly: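 HeLa cells were treated overnight with a range of concentrations or DMSO. Cells were fixed in methanol, permeabilized with 0.1% Triton X-100 and blocked in 3% BSA for 1 h. They were stained with α-tubulin monoclonal antibody overnight at 4 °C, then Alexa 488 secondary antibody, with DAPI counterstain for 10 min. Images were taken by confocal microscopy.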

One may read the IC50 as the midpoint of a concentration-inhibition curve. On to `COc1ccc(C2N=C2c2cc(OC)c(OC)c(OC)c2)cc1F` (stereo not given), for which the Activity result in the data set on HeLa [1] is “Dose-dependent effect”; in the data set on Jurkat [2] it was “Dose-dependent effect”; in the data set on HeLa [3] it was 0.65%; in the data set on HeLa [4] it was 18.98%; in the data set on HeLa [5] it was “Dose-dependent effect”; in the data set on HUVEC, “Dose-dependent effect”. The Activity result is “Non-Toxic” in data set [6], “Dose-dependent effect” in the data set with Jurkat [9], 1.38% in the data set on HeLa [10] and 28.43% with HeLa [11]. Also, the viability at 2 µM with HeLa [7] is 74.7%. Moreover, the viability at 1 µM in the data set with HeLa [8] was found to be 95.5%. In the data set with HCT-116, the IC50 turned out to be 630 nM. In addition, the result in the data set with HeLa [12] was Active. Further, the inhibition result at Tubulin (Homo sapiens) is “Active”.
